In brackets after ≈: the same amount, converted by molar mass. Some results are limits rather than exact numbers.

We go through 9 molecules from ChEMBL document CHEMBL1177835, “A note to the biological activity of benzoxazine derivatives containing the thioxo group” (Eur J Med Chem, 2010).

Common to all, as to assay type: functional
For assay [1], the system named is Mycobacterium tuberculosis. Nature of the assay: Antimycobacterial activity against Mycobacterium tuberculosis CNCTC My 331/88 after 14 days by microdilution method. As to conditions: CNCTC My 331/88, 336 h. An outline of the steps: (§1)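 MIC determined by a dilution micromethod. Strains came from the Czech National Collection of Type Cultures, Prague. Compounds were added to the medium as DMSO solutions. Each inoculum was also plated in parallel on Löwenstein–Jensen medium to check its sterility and growth. The M. avium strain is identical with ATCC 25291 and resistant to INH.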

The subject of assay [2] is Mycobacterium tuberculosis. In words: Antimycobacterial activity against Mycobacterium tuberculosis CNCTC My 331/88 after 21 days by microdilution method. The settings on record: CNCTC My 331/88, 504 h. Summed up:
as §1
Background: In broth dilution the organism is exposed to a series of concentrations in liquid medium.

Assay [3] has as its system Mycobacterium avium. Nature of the assay: Antimycobacterial activity against Mycobacterium avium CNCTC My 330/88 after 14 days by microdilution method. The settings on record: CNCTC My 330/88, 336 h. An outline of the steps: as §1
Assay [4] relates to Mycobacterium avium. Nature of the assay: Antimycobacterial activity against Mycobacterium avium CNCTC My 330/88 after 21 days by microdilution method. The settings on record: CNCTC My 330/88, 504 h. An outline of the steps: as §1
The subject of assay [5] is Mycobacterium kansasii. Nature of the assay: Antimycobacterial activity against Mycobacterium kansasii CNCTC My 235/80 after 14 days by microdilution method. The settings on record: CNCTC My 235/80, 336 h. An outline of the steps:
(§2)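 Dilution micromethod for MIC; compounds added to medium as DMSO solutions. Each strain also inoculated onto Löwenstein–Jensen medium to control inoculum sterility and growth. Strain 6509/96 is a clinical isolate; CNCTC strains from the Czech national type culture collection.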

The test system of assay [6] is Mycobacterium kansasii. In words: Antimycobacterial activity against Mycobacterium kansasii CNCTC My 235/80 after 21 days by microdilution method. The settings on record: CNCTC My 235/80, 504 h. An outline of the steps: as §2
In assay [7] the test system is Mycobacterium kansasii. In words: Antimycobacterial activity against Mycobacterium kansasii 6509/96 after 14 days by microdilution method. The settings on record: 6509/96, 336 h. An outline of the steps:
as §2

The subject of assay [8] is Mycobacterium kansasii. In words: Antimycobacterial activity against Mycobacterium kansasii 6509/96 after 21 days by microdilution method. The settings on record: 6509/96, 504 h. An outline of the steps: as §2

In general, MIC refers to the smallest concentration in the dilution series that meets the test's criterion for growth inhibition. A higher MIC goes with a need for much substance. Regarding `S=c1oc2ccc(Cl)cc2c(=S)n1Cc1ccc(Cl)c(Cl)c1`, the MIC in assay [1] turned out to be 4 µM (≈ 1.55 µg/mL); in assay [2], 8 µM (≈ 3.11 µg/mL); in the assay with Mycobacterium avium [3], 16 µM (≈ 6.22 µg/mL); against Mycobacterium avium [4], 32 µM (≈ 12.4 µg/mL); in the assay on Mycobacterium kansasii [5] it was 32 µM (≈ 12.4 µg/mL); in the assay with Mycobacterium kansasii [6] it was 32 µM (≈ 12.4 µg/mL). Also, the MIC against Mycobacterium kansasii [7] and in the assay with Mycobacterium kansasii [8] was 32 µM (≈ 12.4 µg/mL) in each case.

For `S=c1oc2ccc(Br)cc2c(=S)n1Cc1ccc(Cl)c(Cl)c1`, the minimal inhibitory concentration (MIC) in assay [1] came to 4 µM (≈ 1.73 µg/mL); in assay [2], 8 µM (≈ 3.47 µg/mL); against Mycobacterium avium [3], 16 µM (≈ 6.93 µg/mL); with Mycobacterium avium [4], 16 µM (≈ 6.93 µg/mL); with Mycobacterium kansasii [5] it was 16 µM (≈ 6.93 µg/mL); in the assay on Mycobacterium kansasii [6] it was 32 µM (≈ 13.9 µg/mL). The minimal inhibitory concentration (MIC) was 16 µM (≈ 6.93 µg/mL) in the assay with Mycobacterium kansasii [7] and 32 µM (≈ 13.9 µg/mL) against Mycobacterium kansasii [8].

For `S=c1oc2ccc(Br)cc2c(=S)n1Cc1ccccc1`, the minimal inhibitory concentration (MIC) in assay [1] was found to be 1 µM (≈ 0.364 µg/mL); in assay [2] it was 2 µM (≈ 0.729 µg/mL); against Mycobacterium avium [3], 8 µM (≈ 2.91 µg/mL); with Mycobacterium avium [4], 8 µM (≈ 2.91 µg/mL); with Mycobacterium kansasii [5], 8 µM (≈ 2.91 µg/mL); in the assay with Mycobacterium kansasii [6] it was 8 µM (≈ 2.91 µg/mL). The MIC turned out to be 4 µM (≈ 1.46 µg/mL) against Mycobacterium kansasii [7] and 8 µM (≈ 2.91 µg/mL) in the assay with Mycobacterium kansasii [8].

For the molecule `CO[C@H]1/C=C/O[C@@]2(C)Oc3c(C)c(O)c4c(O)c(c(/C=N/N5CCN(C)CC5)c(O)c4c3C2=O)NC(=O)/C(C)=C\C=C\[C@H](C)[C@H](O)[C@@H](C)[C@@H](O)[C@@H](C)[C@H](OC(C)=O)[C@@H]1C` [RIFAMPIN], the MIC in assay [1] was 0.25 µM (≈ 0.206 µg/mL); in assay [2], 0.5 µM (≈ 0.411 µg/mL); with Mycobacterium avium [3] it was 16 µM (≈ 13.2 µg/mL); in the assay with Mycobacterium avium [4], 65 µM (≈ 53.5 µg/mL); against Mycobacterium kansasii [5], 0.25 µM (≈ 0.206 µg/mL); in the assay with Mycobacterium kansasii [6], 0.25 µM (≈ 0.206 µg/mL). Also, the MIC with Mycobacterium kansasii [7] was found to be 0.125 µM (≈ 0.103 µg/mL); against Mycobacterium kansasii [8] it was 0.25 µM (≈ 0.206 µg/mL).

Turning to `NNC(=O)c1ccncc1` [ISONIAZID], the minimal inhibitory concentration (MIC) in assay [1] is 1 µM (≈ 0.137 µg/mL); in assay [2], 1 µM (≈ 0.137 µg/mL); against Mycobacterium avium [3], greater than 250 µM; with Mycobacterium avium [4] it was greater than 250 µM; against Mycobacterium kansasii [5], greater than 250 µM; with Mycobacterium kansasii [6], greater than 250 µM. The MIC in the assay with Mycobacterium kansasii [7] and against Mycobacterium kansasii [8] was 8 µM (≈ 1.1 µg/mL) in each case.

As to `S=c1oc2c(Cl)cc(Cl)cc2c(=S)n1Cc1ccc(Cl)c(Cl)c1`, the minimum inhibitory concentration (MIC) in assay [1] came out at 32 µM (≈ 13.5 µg/mL); in assay [2], 32 µM (≈ 13.5 µg/mL); against Mycobacterium avium [3] it was 62.5 µM (≈ 26.4 µg/mL); in the assay with Mycobacterium avium [4], 62.5 µM (≈ 26.4 µg/mL); against Mycobacterium kansasii [5] it was 62.5 µM (≈ 26.4 µg/mL); against Mycobacterium kansasii [6], 62.5 µM (≈ 26.4 µg/mL). Further, the MIC with Mycobacterium kansasii [7] and with Mycobacterium kansasii [8] was 62.5 µM (≈ 26.4 µg/mL) each time.

For `Fc1ccc(Cn2c(=S)oc3ccc(Cl)cc3c2=S)cc1`, the MIC in assay [1] worked out at 1 µM (≈ 0.338 µg/mL); in assay [2] it was 2 µM (≈ 0.676 µg/mL); with Mycobacterium avium [3], 8 µM (≈ 2.7 µg/mL); in the assay with Mycobacterium avium [4], 16 µM (≈ 5.41 µg/mL); with Mycobacterium kansasii [5] it was 8 µM (≈ 2.7 µg/mL); in the assay on Mycobacterium kansasii [6], 16 µM (≈ 5.41 µg/mL). For the same molecule, the MIC with Mycobacterium kansasii [7] worked out at 8 µM (≈ 2.7 µg/mL); against Mycobacterium kansasii [8] it was 16 µM (≈ 5.41 µg/mL).

As for `S=c1oc2ccccc2c(=S)n1Cc1ccc(Cl)c(Cl)c1`, the minimal inhibitory concentration (MIC) in assay [1] turned out to be 1 µM (≈ 0.354 µg/mL); in assay [2], 2 µM (≈ 0.709 µg/mL); against Mycobacterium avium [3], 0.5 µM (≈ 0.177 µg/mL); against Mycobacterium avium [4] it was 0.5 µM (≈ 0.177 µg/mL); in the assay on Mycobacterium kansasii [5] it was 4 µM (≈ 1.42 µg/mL); with Mycobacterium kansasii [6], 4 µM (≈ 1.42 µg/mL). The MIC against Mycobacterium kansasii [7] and against Mycobacterium kansasii [8] was 4 µM (≈ 1.42 µg/mL) each time.

For the molecule `S=c1oc2ccccc2c(=S)n1Cc1ccccc1`, the MIC is 1 µM (≈ 0.285 µg/mL) in assay [1]; 1 µM (≈ 0.285 µg/mL) in assay [2]; 1 µM (≈ 0.285 µg/mL) with Mycobacterium avium [3]; 1 µM (≈ 0.285 µg/mL) in the assay on Mycobacterium avium [4]; 2 µM (≈ 0.571 µg/mL) against Mycobacterium kansasii [5]; 2 µM (≈ 0.571 µg/mL) against Mycobacterium kansasii [6]. For the same molecule, the minimum inhibitory concentration (MIC) against Mycobacterium kansasii [7] is 1 µM (≈ 0.285 µg/mL); with Mycobacterium kansasii [8], 2 µM (≈ 0.571 µg/mL).
